Data set [1] is described as follows: folding enthalpy; higher = less favourable; fluorescence melt of hairpins on a sequencing array, two-state fit. The note with it: sodium 0.088 M. The method in brief:
(§1)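 Cy3 fluorescence of library hairpins on a sequenced MiSeq flow cell, with annealed Cy3 and quencher oligos, was imaged in 50 mM Na-HEPES pH 8.0, 25 mM NaCl in 2.5 °C steps up to 60 °C. Signals were normalised to pre-quench Cy3 and to control variants. Melting temperature and folding enthalpy came from bootstrapped two-state fits, inverse-variance combined over four replicates. Fitted temperatures were raised by 9.35 °C to match UV melts.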

Data set [2] in a line: melting temperature; fluorescence melt of hairpins on a sequencing array, two-state fit, raised by 9.35 °C to match UV melts. The note with it: sodium 0.088 M. Put shortly:
as §1

Among the data in the array DNA melting data of Ke et al. (doi:10.1101/2024.01.08.574731) are folding enthalpy and Tm values, retold here.

Turning to GATCGAGAGTCGATC ((((((...)))))), the folding enthalpy in data set [1] is -29.7 kcal/mol. In addition, the Tm in data set [2] is 49.4 °C.

Turning to GCGAACATCGC ((((...)))), the folding enthalpy in data set [1] was -17.1 kcal/mol. The Tm in data set [2] stood at 45.6 °C.

On to GATCCCACGCGGGATC ((((((....)))))), for which the folding enthalpy in data set [1] is -30.7 kcal/mol. The Tm in data set [2] amounted to 63.3 °C.

On to GAGGGTGGAAACGTCCTC ((((..(....)..)))), for which, in data set [1], the folding enthalpy was -23.9 kcal/mol. Further, the Tm in data set [2] was determined as 35.1 °C.

On to GTCAGCGAAAGCTCAGAC ((((((....)))..))), for which the folding enthalpy in data set [1] is -15.8 kcal/mol. Also, the Tm in data set [2] worked out at 34.5 °C.

On to GACCAGCCGAAAGGCGTC (((..(((....)))))), for which the folding enthalpy in data set [1] was -7.85 kcal/mol. Besides, the Tm in data set [2] was found to be 34.5 °C.

As to GCGGCGCGAAAGCTGCGC (((..((....))..))), the folding enthalpy in data set [1] was -26.1 kcal/mol. The Tm in data set [2] came to 63.3 °C.

Take GCACTGCGAAAGCTCTGC (((..((....))..))): in data set [1], the folding enthalpy was -17.4 kcal/mol. Also, in data set [2], the Tm is 35.8 °C.

For GAAGCACGAAAGTGTTTC (((.(((....))).))), the folding enthalpy in data set [1] is -35.2 kcal/mol. Besides, the Tm in data set [2] amounted to 51.1 °C.

For the sequence GATCATGGACATGATC ((((((....)))))), the folding enthalpy in data set [1] was -40.7 kcal/mol. In addition, in data set [2], the Tm worked out at 54.3 °C.

As for GGTGGCGAAAGCCCAACC ((((((....)))..))), the folding enthalpy in data set [1] is -14.8 kcal/mol. Besides, the Tm in data set [2] was determined as 42 °C.

Turning to GGGGTTGGAAACAGCCCC ((((.((....)).)))), the folding enthalpy in data set [1] was -44.7 kcal/mol. Moreover, the Tm in data set [2] was 57.9 °C.

For GGAAGACGAAAGTCTCC (((.(((....)))))), the folding enthalpy in data set [1] was -20.9 kcal/mol. The Tm in data set [2] came out at 52.3 °C.

Consider GCGGGGTTCCGC ((((....)))), for which the folding enthalpy in data set [1] was -18.7 kcal/mol. Also, the Tm in data set [2] turned out to be 61.1 °C.

Consider GATCTCAGGAGAGATC ((((((....)))))), for which the folding enthalpy in data set [1] was -34.7 kcal/mol. The Tm in data set [2] was determined as 50.8 °C.

In the case of GCAGTCGAAAGACGGTGC ((((((....)))..))), the folding enthalpy in data set [1] was -19 kcal/mol. Moreover, the Tm in data set [2] was determined as 48.5 °C.

With GGCTACGAAAGTAATGCC ((((((....)))..))), in data set [1], the folding enthalpy is -22.6 kcal/mol. In addition, the Tm in data set [2] was 46.9 °C.

GTTTACCGAAAGGTGAAC (((.(((....))).))): in data set [1], the folding enthalpy was -33 kcal/mol. In addition, in data set [2], the Tm was found to be 51.4 °C.

With GCCCAGCGAAAGCCGCGC ((.(.((....)).).)), in data set [1], the folding enthalpy is -10.1 kcal/mol. Also, the Tm in data set [2] is 45.7 °C.

GGAGAATCGAAAGATTCC (((..(((....)))))): the folding enthalpy in data set [1] was -15.8 kcal/mol. Besides, the Tm in data set [2] is 38.1 °C.

On to GGTTGGCGAAAGCCCACC (((.(((....))).))), for which the folding enthalpy in data set [1] was -25.8 kcal/mol. The Tm in data set [2] stood at 51.4 °C.

Regarding GATCAATGGTTGATC ((((((...)))))), the folding enthalpy in data set [1] is -26.7 kcal/mol. In addition, the Tm in data set [2] was found to be 41 °C.

With GGCGAACGAAAGTTTGCC (((.(((....))).))), in data set [1], the folding enthalpy is -37 kcal/mol. In addition, the Tm in data set [2] amounted to 62.1 °C.

Consider GCGAGCGAAAGCTCCCGC ((((((....)))..))), for which the folding enthalpy in data set [1] was -11.6 kcal/mol. The Tm in data set [2] was determined as 42.4 °C.

As for GATCTGCGGCAGATC ((((((...)))))), in data set [1], the folding enthalpy was -46.3 kcal/mol. Further, the Tm in data set [2] is 50.2 °C.

With GTCCCCCGAAAGGGCGAC (((.(((....))).))), the folding enthalpy in data set [1] was -21.6 kcal/mol. Further, the Tm in data set [2] came out at 49.1 °C.

As for GATAGGCCGAAAGGCATC (((..(((....)))))), the folding enthalpy in data set [1] was -9.82 kcal/mol. In addition, in data set [2], the Tm stood at 30.3 °C.

For GGATGTGGAAACATGTCC (((..((....))..))), the folding enthalpy in data set [1] is -20.9 kcal/mol. The Tm in data set [2] stood at 40 °C.

For GTTGATCGAAAGATAAAC (((.(((....))).))), in data set [1], the folding enthalpy is -25.1 kcal/mol. In data set [2], the Tm was found to be 40 °C.

For GGTCGGGCGAAAGCCACC (((..(((....)))))), the folding enthalpy in data set [1] is -11.9 kcal/mol. In data set [2], the Tm stood at 34 °C.

Turning to CGACCCGGAAACGGCTCG (((.(((....))).))), the folding enthalpy in data set [1] was -23.7 kcal/mol. Besides, in data set [2], the Tm was found to be 40.1 °C.

As for GCGGAGCCCCGC ((((....)))), in data set [1], the folding enthalpy was -10.7 kcal/mol. For the same sequence, in data set [2], the Tm stood at 55.8 °C.

For GAGTTAGGAAACTGACTC ((((.((....)).)))), the folding enthalpy in data set [1] is -36.6 kcal/mol. Further, the Tm in data set [2] was 42.4 °C.

Consider GAATACGAAAGTATTTTC ((((((....)))..))), for which the folding enthalpy in data set [1] was -19.9 kcal/mol. Moreover, the Tm in data set [2] was 36.9 °C.

As to GAAAGGAAACTTTC (((((....))))), in data set [1], the folding enthalpy was -16.9 kcal/mol. For the same sequence, the Tm in data set [2] worked out at 30.4 °C.

Consider GAGTTCGGAAACGAACCC (.(((((....))))).), for which, in data set [1], the folding enthalpy was -13.3 kcal/mol. Also, the Tm in data set [2] stood at 41.5 °C.

Regarding GATCGTAAAGACGATC ((((((....)))))), in data set [1], the folding enthalpy is -31.4 kcal/mol. The Tm in data set [2] was 51.1 °C.
